MPTP block: blocks calcium-induced mitochondrial swelling; isolated mouse mitochondria, Ca2+ swelling absorbance, 30 min; inhibition, % at 10 µM; 360,000 tested, 1.4% active; AID 602449;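 active = inhibition of 50% or more, scaled per plate between neutral and stimulator controls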;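 also: 0% = DMSO wells given calcium and 100% = 1 mM EGTA wells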
EBV gp42 inh: blocks Epstein-Barr virus glycoprotein 42 binding; Fluorescence polarization binding assay, mP read-out; inhibition, % (tested at 21.74 µM); 220,000 tested, 0.42% active; in the data active = inhibition above about 50%
Target sequence (Q1HVG2 whole entry, looked up): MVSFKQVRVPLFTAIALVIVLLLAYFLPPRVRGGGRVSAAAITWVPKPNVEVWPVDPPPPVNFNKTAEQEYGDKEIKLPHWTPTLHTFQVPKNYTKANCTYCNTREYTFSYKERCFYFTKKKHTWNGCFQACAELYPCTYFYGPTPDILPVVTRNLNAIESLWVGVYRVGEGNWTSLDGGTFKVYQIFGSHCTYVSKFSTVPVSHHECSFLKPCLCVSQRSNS
NR3A LBD binder: modulators (binders) of human NR3A ligand-binding domain. NR3A LBD differential scanning fluorimetry, Tm shift; 0% = protein alone, 100% = glycine-bound protein. Tm shift relative to glycine control, % at 25 µM. 340,000 tested, 2.5% active. AID 1259313;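 active = melting temperature shift of at least 10% of the positive control shift, at one fixed dose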
CHOP inh: blocks CHOP induction under ER stress; CHO-K1 CHOP-promoter luciferase, tunicamycin-induced, 15-18 h; inhibition, % at 10 µM; 220,000 tested, 3.8% active;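 active = compounds that reduced the stress-induced luciferase reporter signal by more than about 70% of percent inhibition, limit read from the data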;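 also: 0% = tunicamycin plus vehicle and 100% = wells without tunicamycin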
WT yeast gro inh: growth inhibition of WT yeast, mitochondrial fusion screen | inhibition, % at 10 µM | AID 1362 | 190,000 tested, 2.1% active | mitochondrial fusion phenotypic screen, WT strain; in the data active = inhibition above about 58%; tested in S. cerevisiae
Tb MetRS inh: blocks T. brucei methionyl-tRNA synthetase activity. purified T. brucei MetRS, ATP depletion, Kinase-Glo luminescence. inhibition, % at 11.9 µM. 360,000 tested, 0.4% active. AID 624268;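 active = inhibition above a per-plate cutoff of the control wells' mean inhibition plus 3 SD, cut at about 5.5% in these data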;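 also: 0% = DMSO wells median and 100% = median of wells with control inhibitor compound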
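Test system: purified T. brucei MetRS enzyme. Also added: ATP, methionine and E. coli bulk tRNA substrates. Compound: 11.9 µM single point. Schedule: 15 min enzyme-compound preincubation, 2 h reaction, 10 min detection, 25 °C. Signal: luciferase luminescence of residual ATP, Kinase-Glo. Evaluation: percent inhibition versus plate control medians. Controls: DMSO wells, low control.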
Tb MetRS conf: Trypanosoma brucei MetRS inhibition confirmed; shares compounds with Tb MetRS inh; inhibition, % at 11.9 µM; 1,400 tested, 93% active; T. brucei MetRS enzyme, luminescence (ATP depletion); AID 624412; in the data active = inhibition above about 7%
Jurkat tox: counter-screen for T. brucei MetRS inhibitors: Jurkat cell cytotoxicity | Jurkat cells viability, ATP luminescence | shares compounds with Tb MetRS inh | 1,400 tested, 12% active | inhibition, % at 8.3 µM; in the data active = inhibition above about 15%;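 also: 0% = vehicle and 100% = reference inhibitor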
Tb MetRS inh FP: orthogonal test for Trypanosoma brucei MetRS inhibitors; shares compounds with Tb MetRS inh; 1,400 tested, 44% active; AID 651607; purified T. brucei MetRS, fluorescence polarization; inhibition, % at 11.9 µM; in the data active = inhibition above about 17%;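 also: 0% = vehicle wells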
* = called active by the depositor; · = no result shown. Most compounds without a hit are left out; they make up all but 6.4% or so of the library.

SMILES	MPTP block	EBV gp42 inh	NR3A LBD binder	CHOP inh	WT yeast gro inh	Tb MetRS inh	Tb MetRS conf	Jurkat tox	Tb MetRS inh FP
COc1ccc(CNC(=O)CNC(=O)c2c(C)nn(C)c2Cl)cc1	1	-1	0	1	-2	0	·	·	·
O=c1[nH]c(COc2ccc(Br)cc2Cl)nc2ccccc12	1	·	-19	·	·	6.2*	30*	3	14
COc1ccc(Cl)cc1N1CC(c2nc3ccccc3[nH]2)CC1=O (stereo not drawn)	-1	7	1	3	5	5.7*	10*	12	5
Cc1ccc(Nc2nnc(SCC(=O)Nc3ccc(S(=O)(=O)N4CCOCC4)cc3)s2)cc1	9	-6	33*	26	-11	8.5*	15*	5	14
Cc1c(O)ccc2c(CN3CCN(Cc4ccccc4)CC3)cc(=O)oc12	1	·	-2	·	·	0	·	·	·
O=C(Cn1cnnn1)NCCc1ccc(Cl)cc1Cl	1	·	-2	·	·	9.4*	18*	3	13
Cc1ccc(NC(=O)Cn2c(CCC(=O)O)ccc2-c2ccc(Cl)cc2)cc1	6	·	0	·	·	10*	34*	-6	17*
O=C1CC(SCc2nc3ccccc3[nH]2)C(=O)N1c1ccc(F)c(Cl)c1 (stereo not drawn)	0	-1	-2	26	-13	29*	21*	7	6
CCOC(=O)Cn1nc(-c2ccc(Cl)cc2)cc1N	1	-10	1	9	1	0	·	·	·
Cc1ccc(OCC(O)CN2C(=O)NC(C)(C)C2=O)cc1 (stereo not drawn)	0	-13	4	14	-5	-1	·	·	·
O=C(NCc1cc(Cl)cc(Cl)c1)c1csc(COCCO)n1	0	·	·	·	·	43*	66*	6	44*
O=C(CSc1nc2ncc(Cl)cc2[nH]1)Nc1cccc(F)c1	23	·	-3	·	·	21*	47*	2	23*
CC(C)(C)c1ccc(-c2nc(C=O)c3ccccn23)cc1	2	-18	1	24	6	0	·	·	·
Cn1c(CN2CCCC(C(=O)c3ccc4c(c3)OCO4)C2)nc2ccccc21 (stereo not drawn)	1	5	0	18	22	6.4*	12*	-1	1
CC(=O)c1c(C)n(CCO)c2ccc(O)cc12	-1	-5	2	18	0	-1	·	·	·
Cc1cc(NS(=O)(=O)c2ccc(NC(=O)CSc3nc4ncc(Br)cc4[nH]3)cc2)nc(C)n1	1	9	-9	19	·	6.1*	14*	-4	8
O=C(O)CSC(C(=O)Nc1ccc(Br)cc1)c1ccc(Cl)cc1 (stereo not drawn)	4	-1	-33	-1	-1	4	·	·	·
O=C(Cn1c(CO)nc2ccccc21)Nc1cc(C(F)(F)F)ccc1N1CCOCC1	0	-33	0	53	3	14*	26*	-2	4
O=C(O)c1ccc(Nc2nc3ccc(Cl)cc3[nH]2)cc1	0	·	8	·	·	11*	44*	-3	14
O=C(NCc1nc2ccccc2[nH]1)C1=C[C@@H](c2ccc(C(F)(F)F)cc2)C[C@@H](OCCCCO)O1	-1	·	-8	·	·	32*	68*	9	35*
CCN(CC)S(=O)(=O)c1ccc(Cl)c(NC(=O)COc2ccccc2[N+](=O)[O-])c1	0	-4	2	11	-24	1	·	·	·
COc1ccc(NC(=O)CC2C(=O)N(Cc3ccccc3)C(=S)N2CCN2CCOCC2)cc1 (stereo not drawn)	1	-17	-2	5	9	2	·	·	·
COc1ccc(C(C)=O)cc1CSc1nnc(Nc2ccccc2)s1	6	-15	-11	50	-7	2	·	·	·
O=C(NC1CCCCC1)N1CCC(c2nc3ccccc3[nH]2)CC1	-1	-4	2	9	16	1	·	·	·
Cc1ccc(CNC(=O)CSc2nnc3c(n2)[nH]c2ccccc23)cc1	0	·	0	·	·	16*	69*	4	45*
SMILES	MPTP block	EBV gp42 inh	NR3A LBD binder	CHOP inh	WT yeast gro inh	Tb MetRS inh	Tb MetRS conf	Jurkat tox	Tb MetRS inh FP
COC(=O)c1ccccc1NC(=O)N1c2ccccc2CC1C (stereo not drawn)	3	-13	-3	70	37	-1	·	·	·
CN(C)c1cc(Cl)c2nonc2c1N	0	-3	-1	11	·	5.7*	4	0	2
Cc1nnc(Nc2ccc(C(=O)O)cc2)[nH]c1=O	-1	-23	1	-4	-6	6.8*	14*	0	3
COc1ccc(NC(=S)N2CCC(c3nc4ccc(Cl)cc4[nH]3)CC2)c(OC)c1	1	0	-41	17	13	15*	36*	1	24*
C=CCn1c(C(C)NC(=O)CCC)nc2ccccc21 (stereo not drawn)	-2	-16	0	-5	0	-1	·	·	·
CC1=CC(C)C(C[N+]2(C)CCCCC2)C(C)C1 (stereo not drawn)	0	1	1	8	-5	0	·	·	·
O=C(CSc1nc2ccc(Cl)cc2[nH]1)NCCc1ccccc1	-17	18	-7	18	-11	42*	58*	-3	33*
COc1cccc(NC2SC(=O)N(c3ccccc3)C2=O)c1 (stereo not drawn)	1	4	-40	-20	-22	0	·	·	·
Fc1ccc2nc(Nc3nc4cc5c(cc4s3)OCCO5)sc2c1	41	-13	4	21	20	-1	·	·	·
C[n+]1c(-c2ccccc2)cc2c(=Cc3ccccc3)c3ccccc3n21	-5	·	-6	·	·	0	·	·	·
CC1C(C)C(O)(c2ccccc2)CCN1C (stereo not drawn)	-1	-8	-2	-15	5	0	·	·	·
COc1cccc(CN=C2Nc3ccccc3CS2)c1	1	-14	1	-7	0	6.1*	11*	13	3
O=C(CCN(CCO)Cc1ccccc1)Nc1ccc(Br)cc1	1	7	-4	-9	26	20*	40*	0	15
CCN1CCN(c2cc(C)c3cc(NC(=S)NCCCOC)ccc3n2)CC1	-1	·	3	·	·	0	·	·	·
O=C(CC(=O)Nc1ccc(F)cc1)Nc1ccc(F)cc1	-1	·	1	·	·	7.0*	18*	-8	6
COC(=O)c1nc(NC(=S)NC(=O)c2cccs2)sc1C	2	·	0	·	·	0	·	·	·

Assay outcomes from PubChem.
